Measurements taken from the array DNA melting data of Ke et al. (doi:10.1101/2024.01.08.574731).

Assays:
[1] = folding enthalpy; higher = less favourable; fluorescence melt of hairpins on a sequencing array, two-state fit; details: sodium 0.088 M
Outline: (§1)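 Cy3 signals were normalised both to pre-quench Cy3 and to control constructs. They came from library hairpins carrying annealed Cy3 and quencher oligos on a sequenced MiSeq flow cell, imaged in 50 mM Na-HEPES pH 8.0, 25 mM NaCl, in 2.5 °C steps up to 60 °C. Bootstrapped two-state fits gave melting temperature and folding enthalpy, and four replicates were combined by inverse variance. Fitted temperatures were then raised by 9.35 °C to match UV melts.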

[2] = melting temperature; fluorescence melt of hairpins on a sequencing array, two-state fit, raised by 9.35 °C to match UV melts; details: sodium 0.088 M
Outline: as §1

| Sequence | folding enthalpy [1] [kcal/mol] | Tm [2] [°C] |
| --- | --- | --- |
| GATCAGGGCGCTGATC ((((((....)))))) | -47.4 | 55.4 |
| GATCAGGGGGCTGATC ((((((....)))))) | -38.3 | 49.7 |
| GATCAGGGGTCTGATC ((((((....)))))) | -32.6 | 50.8 |
| GATCAGGTACCTGATC ((((((....)))))) | -40.6 | 58.8 |
| GATCAGGTACTGATC ((((((...)))))) | -41.1 | 61.4 |
| GATCAGGTATCTGATC ((((((....)))))) | -40.8 | 57.5 |
| GATCAGGTCACTGATC ((((((....)))))) | -45.8 | 59.4 |
| GATCAGTACTCTGATC ((((((....)))))) | -43.4 | 50.4 |
| GATCAGTAGGCTGATC ((((((....)))))) | -42.3 | 52.4 |
| GATCAGTATGCTGATC ((((((....)))))) | -36.1 | 55.2 |
| GATCAGTCAGCTGATC ((((((....)))))) | -40.9 | 51.3 |
| GATCAGTGACCTGATC ((((((....)))))) | -30.1 | 48.7 |
| GATCAGTGGCTGATC ((((((...)))))) | -22 | 49.7 |
| GATCAGTGTTCTGATC ((((((....)))))) | -37.3 | 50.2 |
| GATCAGTTCCCTGATC ((((((....)))))) | -32 | 49.7 |
| GATCATAAAATGATC ((((((...)))))) | -30.7 | 48 |
| GATCATAAAGATGATC ((((((....)))))) | -24.4 | 40 |
| GATCATAACCATGATC ((((((....)))))) | -35.7 | 47.4 |
| GATCATAAGAATGATC ((((((....)))))) | -27.7 | 40.1 |
| GATCATAAGATGATC ((((((...)))))) | -31.1 | 46.6 |
| GATCATACACATGATC ((((((....)))))) | -36 | 47.2 |
| GATCATACTGATGATC ((((((....)))))) | -30.2 | 46.3 |
| GATCATAGCGATGATC ((((((....)))))) | -44.1 | 46.9 |
| GATCATAGGATGATC ((((((...)))))) | -30.8 | 48.3 |

| Sequence | folding enthalpy [1] [kcal/mol] | Tm [2] [°C] |
| --- | --- | --- |
| GATCATAGGCATGATC ((((((....)))))) | -32.4 | 48.5 |
| GATCATAGGTATGATC ((((((....)))))) | -40.5 | 49.1 |
| GATCATATAGATGATC ((((((....)))))) | -36.2 | 45.6 |
| GATCATCACGATGATC ((((((....)))))) | -42.6 | 51.8 |
| GATCATCATATGATC ((((((...)))))) | -35.5 | 47.2 |
| GATCATCCAGATGATC ((((((....)))))) | -37.5 | 50.3 |
| GATCATCCTAATGATC ((((((....)))))) | -35 | 49 |
| GATCATCGCCATGATC ((((((....)))))) | -35.7 | 46.3 |
| GATCATCGCTATGATC ((((((....)))))) | -38.8 | 47.2 |
| GATCATCTCAATGATC ((((((....)))))) | -41.6 | 48.9 |
| GATCATGAACATGATC ((((((....)))))) | -41 | 54 |
| GATCATGACAATGATC ((((((....)))))) | -40.6 | 56.6 |
| GATCATGACCATGATC ((((((....)))))) | -41.5 | 55.2 |
| GATCATGCACATGATC ((((((....)))))) | -41.5 | 56.3 |
| GATCATGCCTATGATC ((((((....)))))) | -42.4 | 52.3 |
| GATCATGCGGATGATC ((((((....)))))) | -34.1 | 47 |
| GATCATGGAAACACGATC ((((.((....)).)))) | -22.9 | 33.8 |
| GATCATGGAAACATGATC (((((((....))))))) | -35.3 | 56.2 |
| GATCATGGCATGATC ((((((...)))))) | -44 | 51.3 |
| GATCATGGGGATGATC ((((((....)))))) | -29.2 | 46.5 |
| GATCATGGTCATGATC ((((((....)))))) | -38 | 51.8 |
| GATCATGTCATGATC ((((((...)))))) | -32.5 | 51.3 |
| GATCATGTGAATGATC ((((((....)))))) | -39.3 | 54.6 |
| GATCATGTTATGATC ((((((...)))))) | -36.1 | 50.3 |

| Sequence | folding enthalpy [1] [kcal/mol] | Tm [2] [°C] |
| --- | --- | --- |
| GATCATTAAGATGATC ((((((....)))))) | -34.8 | 46.4 |
| GATCATTACGATGATC ((((((....)))))) | -34.9 | 48.5 |
| GATCATTATCATGATC ((((((....)))))) | -38.9 | 45.8 |
| GATCATTATTATGATC ((((((....)))))) | -32.2 | 47.5 |
| GATCATTCAAATGATC ((((((....)))))) | -34 | 47.3 |
| GATCATTCAATGATC ((((((...)))))) | -30.6 | 47.1 |
| GATCATTGGCATGATC ((((((....)))))) | -30.3 | 45.5 |
| GATCATTGGTATGATC ((((((....)))))) | -31.8 | 46.3 |
| GATCATTGTAATGATC ((((((....)))))) | -36 | 50.3 |
| GATCATTTACATGATC ((((((....)))))) | -35.2 | 46.3 |
| GATCATTTCGATGATC ((((((....)))))) | -41.6 | 49.2 |
| GATCATTTGCATGATC ((((((....)))))) | -34.4 | 46.4 |
| GATCCAAACATGGATC ((((((....)))))) | -32.7 | 50.8 |
| GATCCAAAGTTGGATC ((((((....)))))) | -35.2 | 49.8 |
| GATCCAACATTGGATC ((((((....)))))) | -43.3 | 50 |
| GATCCAACTATGGATC ((((((....)))))) | -39.6 | 49.6 |
| GATCCAACTGTGGATC ((((((....)))))) | -32.6 | 49.1 |
| GATCCAAGATGGATC ((((((...)))))) | -34 | 49 |
| GATCCAAGGGTGGATC ((((((....)))))) | -32 | 48.4 |
| GATCCAAGGTTGGATC ((((((....)))))) | -37.5 | 51.4 |
| GATCCAAGTGTGGATC ((((((....)))))) | -32.3 | 50.3 |
| GATCCAATGCTGGATC ((((((....)))))) | -32.5 | 49.1 |
| GATCCAATGGTGGATC ((((((....)))))) | -29.4 | 48.3 |
| GATCCACAGTGGATC ((((((...)))))) | -40.5 | 49.7 |

| Sequence | folding enthalpy [1] [kcal/mol] | Tm [2] [°C] |
| --- | --- | --- |
| GATCCACAGTTGGATC ((((((....)))))) | -41 | 49.3 |
| GATCCACATTTGGATC ((((((....)))))) | -36.8 | 50.7 |
| GATCCACCACTGGATC ((((((....)))))) | -36.9 | 49.4 |
| GATCCACCATTGGATC ((((((....)))))) | -31.5 | 49.4 |
| GATCCACCCATGGATC ((((((....)))))) | -34.2 | 50.7 |
| GATCCACCGTGGATC ((((((...)))))) | -37.4 | 48.5 |
| GATCCACCGTTGGATC ((((((....)))))) | -36.5 | 49.7 |
| GATCCACCTCTGGATC ((((((....)))))) | -33 | 49 |
| GATCCACCTGTGGATC ((((((....)))))) | -42.1 | 63.8 |
| GATCCACGAAAGTGAATC (((.(((....))).))) | -24.2 | 42.4 |
| GATCCACGAAAGTGATC (((.(((....)))))) | -21.4 | 41.3 |
| GATCCACGAAAGTGTATC (((.(((....))).))) | -24.2 | 37.6 |
| GATCCACGCCTGGATC ((((((....)))))) | -36.9 | 52.3 |
| GATCCACGTCTGGATC ((((((....)))))) | -38.3 | 49.5 |
| GATCCACTACTGGATC ((((((....)))))) | -35.5 | 49.7 |
| GATCCACTAGTGGATC ((((((....)))))) | -40.6 | 62.3 |
| GATCCACTATGGATC ((((((...)))))) | -30.6 | 52.7 |
| GATCCAGAACTGGATC ((((((....)))))) | -37.6 | 56.4 |
| GATCCAGAAGTGGATC ((((((....)))))) | -35.5 | 52.1 |
| GATCCAGAATTGGATC ((((((....)))))) | -34.7 | 57.2 |
| GATCCAGACTGGATC ((((((...)))))) | -36.9 | 52 |
| GATCCAGAGGTGGATC ((((((....)))))) | -28.5 | 47.8 |
| GATCCAGCCATGGATC ((((((....)))))) | -38.8 | 58.7 |
| GATCCAGCCCTGGATC ((((((....)))))) | -48 | 54.1 |
